Mot1-301 SUMO: inhibitors of SUMOylation pathway: yeast Mot1-301 growth rescue | S. cerevisiae Mot1-301 growth rescue, ATP luminescence, 38.5C; percent above DMSO median, 100 means doubled | growth rescue, % at 18.8 µM | hit rate 1% among 320,000;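 active = every valid replicate shows activation above 250% relative to neutral control wells; inactive = the rest, any valid replicate at or below 250%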;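 also: OY570 slx delta 5 strain wells were the positive control but not used for scaling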
T cruzi repl: T. cruzi replication inhibition; T. cruzi beta-gal in NIH3T3, luminescence, 90 h; inhibition, % (concentration not given with the values); hit rate 1.4% among 300,000; AID 1885;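 active = mean inhibition across valid replicates above about 55%, limit read from the data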;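 also: signal also drops with host cell toxicity which is not excluded here; 0% = plate median of DMSO wells and 100% = zero luminescence signal; higher percent means less beta-gal luminescence so fewer parasites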
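Assay system: NIH/3T3 host cells with β-galactosidase reporter T. cruzi; input: 5,000 host fibroblasts per well; compound: single 50 nL compound addition per well in DMSO; timing: ≥90 h infection period, 3 h prior cell attachment; measured by: GalScreen β-gal luminescence, detergent lysis, 60 min; evaluation: percent inhibition of parasite-derived β-gal signal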
Beta apoptosis: beta cell apoptosis inhibition; INS-1E cytokine-induced death, ATP luminescence, 48 h; percent of positive-control rescue, neutral wells zero; protection from apoptosis, % (no concentration beside the values); hit rate 0.8% among 300,000; AID 435005;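 active = Every replicate reaches about 75%, or at least half do and their mean reaches it too, limit read from the data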;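 also: 0% = cytokine-treated negative control wells and 100% = positive control rescue; higher means more ATP so stronger rescue from cytokine killing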
Efflux pump mplx: blocks antifungal efflux pumps in multiplex yeast assay. hit rate 0.44% among 330,000. S. cerevisiae Candida pump triplex, Nile Red efflux. AID 485275. inhibition, % at 10 µM;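 active = plate passing quality check with inhibition over a set limit, or well fluorescence over plate mean plus 4 SD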;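 also: Nile Red retained in pooled yeast measured as flow cytometry median fluorescence; 0% = buffer negative control and 100% = Enniatin B positive control; higher means more Nile Red kept so more efflux inhibition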
CSC inhib: cancer stem cell inhibition; cancer stem cell-like cells viability, luminescence; inhibition, % at 7.5 µM; hit rate 1.1% among 300,000; AID 2717; in the data active = inhibition above about 75%; tested in HMLE shEcad cells
WT yeast gro inh: growth inhibition of WT yeast, mitochondrial fusion screen. mitochondrial fusion phenotypic screen, WT strain. inhibition, % at 10 µM. hit rate 2.1% among 190,000. AID 1362; in the data active = inhibition above about 58%; tested in S. cerevisiae
Active calls of the source: *. A selection: hits, their analogues and other compounds. The true share with any hit is near 4.8%.

`CCCCOC(=O)Cn1c(-c2ccccc2)nc2ccccc2c1=O` gave Mot1-301 SUMO 552.5*, T cruzi repl -10.7, Beta apoptosis -4.8, Efflux pump mplx -0.1, CSC inhib 4.2 and WT yeast gro inh 22.9.
`O=C(NCc1ccccn1)c1ccccc1OCc1ccc(F)cc1` gave Mot1-301 SUMO -9.7, T cruzi repl 4.8, Beta apoptosis -12.5, Efflux pump mplx -0.1 and CSC inhib -3.7.
Screening Clc1ccc(OCCn2ccnc2)cc1Cl returned Mot1-301 SUMO 25.7, T cruzi repl 59.2*, Beta apoptosis -4.9, Efflux pump mplx 0.1 and CSC inhib 0.9.
O=C(NC(=S)NNC(=O)[C@H]1C[C@@H]1c1ccccc1)c1cccc(F)c1 was read as Mot1-301 SUMO -28.2, T cruzi repl 58.3*, Beta apoptosis 10.5, Efflux pump mplx -0.2 and CSC inhib 17.6.
Cc1cc(/C=C\c2ccccc2)nc2ccccc12 was read as Mot1-301 SUMO 159.5, T cruzi repl -2.3, Beta apoptosis 8.1, Efflux pump mplx 0.0, CSC inhib -0.8 and WT yeast gro inh 70.6*.
`O=c1c2ccccc2[nH]c(=S)n1CCCN1CCC(Cc2ccccc2)CC1` gave Mot1-301 SUMO -4.5, T cruzi repl 55.7*, Beta apoptosis 8.3, Efflux pump mplx 0.0 and CSC inhib 28.4.
COc1ccc(OC)c(Nc2c3c(nc4ccccc24)CCC3)c1 was read as Mot1-301 SUMO 7.8, T cruzi repl 58.8*, Beta apoptosis 13.5, Efflux pump mplx -0.2 and CSC inhib 57.4.
`Nn1c(COc2ccccc2F)nnc1SCC(=O)NC1CC1` gave Mot1-301 SUMO -0.8, T cruzi repl -6.9, Beta apoptosis -15.5, Efflux pump mplx 0.1 and CSC inhib 8.3.
CCc1ccc2c(c1)C1(C(=O)N2)N2CCCC2C(C(=O)c2ccc3ccccc3c2)C12C(=O)Nc1ccccc12 (configuration not stated) was read as Mot1-301 SUMO 12.4, T cruzi repl 26.0, Beta apoptosis 121.1*, Efflux pump mplx -0.1, CSC inhib 159.5* and WT yeast gro inh 44.6.
Screening Cc1ccccc1NS(=O)(=O)c1ccc(NC(=O)CSCc2ccc(Br)cc2)cc1 returned Mot1-301 SUMO 26.0, T cruzi repl 0.8, Beta apoptosis -10.6, Efflux pump mplx -0.1, CSC inhib 20.0 and WT yeast gro inh 65.9*.
`CC(=O)OCC1(C)CN(c2ccccc2)N(C(=O)c2ccc(C(C)(C)C)cc2)C1=O` (configuration not stated) gave T cruzi repl 25.2 and WT yeast gro inh -8.8.
C=CCNC(=O)c1onc(CS(=O)(=O)c2cc(C)cc(C)c2)c1C(=O)NCC=C was read as Mot1-301 SUMO 270.2, T cruzi repl 5.3, Beta apoptosis 1.7, Efflux pump mplx 0.1 and CSC inhib -17.4.
CN(C)S(=O)(=O)c1cccc(-c2nn(-c3ccccc3)cc2/C=C2\SC(=S)NC2=O)c1 was read as Mot1-301 SUMO 50.4, Beta apoptosis 37.7, Efflux pump mplx -0.1, CSC inhib 94.1* and WT yeast gro inh -23.9.
For Cc1c(C)n(CCO)c2ncnc(Nc3ccc(F)cc3)c12 the results were Mot1-301 SUMO -9.3, T cruzi repl -8.3, Beta apoptosis 1.5, Efflux pump mplx 0.0 and CSC inhib 14.1.
COc1cc2sc(-c3ccccc3OC)c(-c3ccc(O)cc3)c2cc1OC was read as Mot1-301 SUMO 6.8, Beta apoptosis -10.1, Efflux pump mplx -0.3 and CSC inhib 80.2*.
For O=C(CNC(=O)c1ccccc1)N/N=C/c1cc(Br)ccc1O the results were Mot1-301 SUMO 11.2, T cruzi repl -2.2, Beta apoptosis 74.7, Efflux pump mplx -0.3, CSC inhib 21.4 and WT yeast gro inh -6.5.
Screening CSc1ncccc1C(=O)N1CCCC(N2CCN(c3ccccc3F)CC2)C1 (configuration not stated) returned Mot1-301 SUMO -23.9, T cruzi repl 2.7, Beta apoptosis 3.9, Efflux pump mplx -1.9 and CSC inhib 6.3.
CCN(c1ccccc1)S(=O)(=O)c1ccc(C(=O)Nc2nnc(-c3ccco3)o2)cc1 was read as Mot1-301 SUMO -7.9, T cruzi repl 13.9, Beta apoptosis 1.1, Efflux pump mplx 0.4, CSC inhib 86.8* and WT yeast gro inh 13.3.
Screening OC(COC(c1ccc(Cl)cc1)c1ccc(Cl)cc1)CN1CCc2ccccc2C1 (configuration not stated) returned Mot1-301 SUMO -42.7, T cruzi repl 62.1*, Beta apoptosis 0.9, Efflux pump mplx 0.2, CSC inhib 36.1 and WT yeast gro inh 90.7.
For O=C(c1cn(-c2ccccc2)nc1-c1ccccc1)N1CCOCC1 the results were Mot1-301 SUMO 5.2, T cruzi repl 0.5, Beta apoptosis -4.8, Efflux pump mplx 0.0, CSC inhib -6.4 and WT yeast gro inh 0.1.
CCCc1cc(C(=O)N2CCN(c3ccccc3C)CC2)cs1 was read as Mot1-301 SUMO -7.1, T cruzi repl 26.6, Beta apoptosis -1.4, Efflux pump mplx 0.2, CSC inhib 0.1 and WT yeast gro inh 54.4.
O=C(Nc1cccnc1)c1cccnc1 was read as Mot1-301 SUMO -10.7, T cruzi repl 0.8, Beta apoptosis 104.9*, Efflux pump mplx -0.1, CSC inhib 0.9 and WT yeast gro inh -3.6.
Screening O=C(c1ccc(Cl)cc1)c1c[nH]c(C(=O)NNc2ccccc2)c1 returned Mot1-301 SUMO 336.7*, T cruzi repl 7.7, Beta apoptosis 2.5, Efflux pump mplx 0.0, CSC inhib 95.2* and WT yeast gro inh 11.3.
Screening COc1ccc(OC)c(-c2nc(C(=O)NC3CCN(Cc4ccccc4)CC3)cc3c2[nH]c2ccccc23)c1 returned Mot1-301 SUMO -3.6, T cruzi repl 41.9, Efflux pump mplx 0.8 and CSC inhib -0.7.
For CC(C)(C)n1nnnc1C(c1cccc(C#N)c1)N1CCCc2ccccc21 (configuration not stated) the results were Mot1-301 SUMO -9.5, T cruzi repl 26.8, Beta apoptosis -7.9, Efflux pump mplx 0.2, CSC inhib -2.1 and WT yeast gro inh 27.9.
CN1CCN(c2ccccc2NC(=O)c2ccc(N3CCCCC3)c([N+](=O)[O-])c2)CC1 was read as Mot1-301 SUMO 22.1, T cruzi repl 5.8, Beta apoptosis -1.0, Efflux pump mplx 0.0 and WT yeast gro inh 4.6.
For CC(C)Oc1cccc(C(=O)NC(=S)Nc2ccccc2N2CCOCC2)c1 the results were Mot1-301 SUMO 20.3, T cruzi repl 27.5, Beta apoptosis 1.2, Efflux pump mplx 0.3 and CSC inhib 121.2*.
Screening O=C1CCCN1c1ccc(C(=O)N(Cc2nnc(-c3ccc(Cl)cc3)o2)C2CC2)cc1 returned Mot1-301 SUMO -6.1, T cruzi repl 4.6, Beta apoptosis 3.7, Efflux pump mplx -0.1 and CSC inhib 4.3.
Screening O=C1c2ccccc2C(=O)N1c1cccc(-c2nc3ccccc3o2)c1 returned T cruzi repl -5.6, Beta apoptosis 6.8, Efflux pump mplx 0.2 and WT yeast gro inh -7.1.
CC(C)C(=O)Nc1cc(C(F)(F)F)ccc1-n1ccnc1 was read as Mot1-301 SUMO 0.4, T cruzi repl -8.2, Beta apoptosis -3.8, Efflux pump mplx 0.0, CSC inhib -2.5 and WT yeast gro inh 3.4.

Bioassay records as filed in PubChem BioAssay.
